The source of these data is ChEMBL document CHEMBL3124865, “Sulfur rich 2-mercaptobenzothiazole and 1,2,3-triazole conjugates as novel antitubercular agents” (2014).

The term MIC denotes the lowest concentration found to suppress growth. High values mean a less susceptible organism, low ones a more susceptible organism. As a reminder, the MBC is the lowest tested concentration that kills the bacteria rather than only halting them. Lower therefore signals greater bactericidal potency.

Each structure is given as a SMILES string. ≈ marks a conversion by molar mass, not a printed value. Some results are limits rather than exact numbers.

Assay type in all cases: functional
In assay [1] the test system is Mycobacterium tuberculosis. The experiment in a line: Antimycobacterial activity against Mycobacterium tuberculosis H37Rv after 2 to 3 weeks by broth microdilution assay. The essentials: (§1)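 M. tuberculosis H37Rv in broth microdilution. Compounds were first screened at one fixed concentration in triplicate, and actives went on to MIC determination. Plates were incubated 2–3 weeks at 37 °C in a CO₂ incubator. MIC was read visually as the absence of growth turbidity.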
A general note: In broth dilution the organism is exposed to a series of concentrations in liquid medium.

Assay [2] has as its system Mycobacterium tuberculosis. The experiment in a line: Bactericidal activity against Mycobacterium tuberculosis H37Rv after 20 days. The conditions noted are these: 480 h. The essentials: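 After the microdilution MIC run, 0.02 mL of H37Rv suspension from wells at MIC and higher concentrations was plated on 7H10 agar (7H11 also named). Viable counts were taken after 20 days at 37 °C. MBC is the lowest concentration that cut viable counts by at least 99% versus compound-free wells.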

Assay [3] has as its system Mycobacterium tuberculosis. The experiment in a line: Antimycobacterial activity against Mycobacterium tuberculosis. The essentials: as §1

Molecule `O=C(CSc1nc2ccccc2s1)N1CCOCC1` registered an MIC in assay [1] of under 128 µg/mL.

For the molecule `O=C(CSc1nc2ccccc2s1)N1CCCCC1`, in assay [1], the minimal inhibitory concentration (MIC) is under 128 µg/mL.

Molecule `O=C(C(=O)N1CCCC1)c1c[nH]c2ccccc12` came in with an MIC in assay [1] of under 128 µg/mL.

Turning to `Clc1ccccc1-n1cc(CSc2nc3ccccc3s2)nn1`, the minimal inhibitory concentration (MIC) in assay [1] stood at 16 µg/mL (≈ 44.6 µM). Turning to `Clc1cccc(-n2cc(CSc3nc4ccccc4s3)nn2)c1`, the MBC in assay [2] is over 64 µg/mL. In addition, in assay [1], the MIC came out at 8 µg/mL (≈ 22.3 µM). In assay [1], `Clc1ccc(-n2cc(CSc3nc4ccccc4s3)nn2)cc1` displayed an MIC of under 128 µg/mL. On the same count and under the same terms, as for `Fc1ccc(-n2cc(CSc3nc4ccccc4s3)nn2)cc1`, the figure is under 128 µg/mL; as for `Brc1ccc(-n2cc(CSc3nc4ccccc4s3)nn2)cc1`, 16 µg/mL (≈ 39.7 µM). For the molecule `O=[N+]([O-])c1ccc(-n2cc(CSc3nc4ccccc4s3)nn2)cc1`, the MBC in assay [2] worked out at 32 µg/mL (≈ 86.6 µM). Further, the MIC in assay [1] is 8 µg/mL (≈ 21.7 µM). The corresponding values for `O=[N+]([O-])c1cccc(-n2cc(CSc3nc4ccccc4s3)nn2)c1` are 64 µg/mL (≈ 173 µM) and 8 µg/mL (≈ 21.7 µM). In turn, `Cc1ccccc1-n1cc(CSc2nc3ccccc3s2)nn1` gave an MIC in assay [1] of under 128 µg/mL. In turn, `CCOc1ccc(-n2cc(CSc3nc4ccccc4s3)nn2)cc1` displayed a minimum inhibitory concentration (MIC) in assay [1] of under 128 µg/mL.

In the case of `c1ccc(-n2cc(CSc3nc4ccccc4s3)nn2)cc1`, the MIC in assay [1] was under 128 µg/mL. Same read-out and setting: for `c1cncc(-n2cc(CSc3nc4ccccc4s3)nn2)c1` the value was 16 µg/mL (≈ 49.2 µM). In turn, `CC1(C)O[C@H]2OC(Cn3cc(CSc4nc5ccccc5s4)nn3)[C@@H]3OC(C)(C)O[C@@H]3[C@@H]2O1` (stereo partly drawn) yielded an MBC in assay [2] of 32 µg/mL (≈ 65.2 µM). Also, the minimal inhibitory concentration (MIC) in assay [1] was 8 µg/mL (≈ 16.3 µM). As to `CC1(C)OCC(Cn2cc(CSc3nc4ccccc4s3)nn2)O1` (stereo not drawn), in assay [1], the MIC was under 128 µg/mL.

Turning to `CC1COC2(CCN(c3nc(=O)c4cc(C(F)(F)F)cc([N+](=O)[O-])c4s3)CC2)O1` (stereo not drawn), the lowest concentration to inhibit growth in assay [3] (MIC) was 0.001 µg/mL (≈ 0.00232 µM). `CN1CCN(C(=O)C(=O)c2c[nH]c3ccccc23)CC1` returned an MIC in assay [1] of under 128 µg/mL. On the same count and under the same terms, for `O=C(C(=O)N1CCSCC1)c1c[nH]c2ccccc12` the value was under 128 µg/mL; for `O=C(NN1CCOCC1)C(=O)c1c[nH]c2ccccc12`, under 128 µg/mL; for `O=C(NNC(=O)c1ccncc1)C(=O)c1c[nH]c2ccccc12`, 64 µg/mL (≈ 208 µM). Molecule `O=C(CSc1nc2ccccc2s1)N1CCCC1` had a minimal inhibitory concentration (MIC) in assay [1] of under 128 µg/mL.

With `CN1CCN(C(=O)CSc2nc3ccccc3s2)CC1`, the MIC in assay [1] is under 128 µg/mL. Still for that read-out and setting: as for `O=C(CSc1nc2ccccc2s1)N1CCSCC1`, the figure is 64 µg/mL (≈ 206 µM); as for `O=C(CSc1nc2ccccc2s1)NN1CCOCC1`, under 128 µg/mL.

As for `O=C(CSc1nc2ccccc2s1)Nc1ccc(F)cc1`, the minimal inhibitory concentration (MIC) in assay [1] turned out to be 64 µg/mL (≈ 201 µM).

On to `O=C(CSc1nc2ccccc2s1)Nc1ccc(Br)cc1`, for which the MIC in assay [1] was under 128 µg/mL. The same measure, in the same setting: for `O=C(CSc1nc2ccccc2s1)Nc1ccccn1` the value was 64 µg/mL (≈ 212 µM); for `O=C(CSc1nc2ccccc2s1)NCc1ccc(F)cc1`, under 128 µg/mL. Same read-out and setting: as for `O=C(CSc1nc2ccccc2s1)NNC(=O)c1ccncc1`, the figure is under 128 µg/mL; as for `O=C(C(=O)N1CCOCC1)c1c[nH]c2ccccc12`, under 128 µg/mL. In the case of `O=C(C(=O)N1CCCCC1)c1c[nH]c2ccccc12`, the minimum inhibitory concentration (MIC) in assay [1] is under 128 µg/mL.

As for `NNC(=O)c1ccncc1` [ISONIAZID], in assay [1], the lowest concentration to inhibit growth (MIC) was 0.125 µg/mL (≈ 0.911 µM). Still for that read-out and setting: for `CO[C@H]1/C=C/O[C@@]2(C)Oc3c(C)c(O)c4c(O)c(c(/C=N/N5CCN(C)CC5)c(O)c4c3C2=O)NC(=O)/C(C)=C\C=C\[C@H](C)[C@H](O)[C@@H](C)[C@@H](O)[C@@H](C)[C@H](OC(C)=O)[C@@H]1C` [RIFAMPIN] the value was 0.06 µg/mL (≈ 0.0729 µM).
